AHR act: AHR activators, primary screen, cell-based, luminescence, luciferase reporter, human. activation, % at 5 µM. AHR-responsive luciferase reporter cells. Aryl hydrocarbon receptor (Homo sapiens), P35869. actives 2.5% (n = 320,000). AID 2796, 2010; in the data active = activation above about 47%;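 note: 0% = vehicle wells and 100% = reference agonist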
PolyA inhibitor: polyadenylation inhibitors in yeast reporter cells, primary screen, luminescence, S. cerevisiae. S. cerevisiae SKY197-pL101 polyadenylation reporter, beta-gal luminescence; efflux-impaired pdr1/pdr3 knockout yeast; score 100 = 6 SD above DMSO. activity score, % at 12 µM. actives 0.02% (n = 300,000);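 active = lowest replicate activity score at least 50, where 100 means six control SD above control mean; inconclusive = lowest score under 50 but half or more replicates reach 50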;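 note: yeast exposed to compound for 9 h at 30 °C; higher score means more reporter readthrough which indicates perturbed polyadenylation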
proCasp3 act: activators of human procaspase-3 D3A mutant, primary screen, biochemical, absorbance, PC-3 D3A mutant, single concentration. Caspase-3 (Homo sapiens), P42574. activation, % at 8.5 µM. AID 463141, 2010. actives 0.11% (n = 330,000). recombinant procaspase-3 D3A, Ac-DEVD-pNA absorbance 405 nm;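 active = activation above the mean of all tested compounds plus 3 SD, cut at about 21% in these data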;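 note: 0% = DMSO alone and 100% = DMSO wells spiked with extra 5 µM PC-3 D3A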
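Test system: Procaspase-3 D3A mutant, all three cleavage aspartates alanine | Dosing: Single dose, 8.5 µM nominal compound, 0.8% DMSO | Schedule: 1 h preincubation, 2 h reaction | Technique: 405 nm absorbance of p-nitroaniline, reads at 0 and 120 min | Repeats: One well per compound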
proCasp7 act: procaspase-7 activators, primary screen, counter-screen for procaspase-3 activator project, biochemical, absorbance, HTS, human; Caspase-7 (Homo sapiens), P55210; recombinant procaspase-7, Ac-DEVD-pNA absorbance 405 nm; D23A/D198A/D206A triple mutant, cannot self-cleave; scale: DMSO 0, 5 µM enzyme 100; activation, % at 8.5 µM; actives 0.093% (n = 330,000); AID 463210, 2010;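 active = percent activation above the screen-wide mean plus 3 SD, cut at about 25% in these data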
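Test system: Procaspase-7 triple mutant (PC-7 D3A). Also added: Ac-DEVD-pNA substrate, 400 µM as added. Schedule: 1 h enzyme–compound preincubation and 2 h substrate reaction, both 25 °C. Signal: p-Nitroaniline absorbance at 405 nm, read at 0 and 120 min. Control set: low DMSO alone, high DMSO plus 5 µM PC-7.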
AHR act confirm: AHR activators, confirmation, cell-based, luminescence, luciferase reporter, human; human cells, AHR-responsive luciferase reporter; activation, % at 9 µM; shares compounds with AHR act; actives 87% (n = 2,300); in the data active = activation above about 49%;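 note: HepG2 hepatoma cells carrying a DRE-driven firefly luciferase reporter; 0% = vehicle wells and 100% = reference agonist wells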
PXR counter: human PXR activators, counter-screen for AHR activator project, cell-based, luciferase luminescence; shares compounds with AHR act; cell-based PXR reporter; activation, % at 11.6 µM; actives 88% (n = 2,300); in the data active = activation above about 11%;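 note: human hepatoma DPX-2 cells expressing full-length human PXR; 0% = DMSO and 100% = reference agonist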
Target sequence (O75469 whole entry, looked up): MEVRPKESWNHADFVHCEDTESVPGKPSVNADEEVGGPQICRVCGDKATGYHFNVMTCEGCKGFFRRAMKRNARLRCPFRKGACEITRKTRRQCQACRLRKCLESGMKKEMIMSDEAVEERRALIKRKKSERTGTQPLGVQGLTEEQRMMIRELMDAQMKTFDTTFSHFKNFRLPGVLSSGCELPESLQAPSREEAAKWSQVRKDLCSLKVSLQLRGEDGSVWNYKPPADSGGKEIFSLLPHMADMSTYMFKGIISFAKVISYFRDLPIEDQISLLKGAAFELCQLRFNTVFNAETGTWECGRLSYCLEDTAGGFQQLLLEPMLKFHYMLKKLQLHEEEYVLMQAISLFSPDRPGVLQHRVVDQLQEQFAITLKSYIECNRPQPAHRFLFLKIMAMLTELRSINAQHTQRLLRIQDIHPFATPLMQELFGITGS
An asterisk follows results filed as active; ? = inconclusive; nt = no result given. Shown are actives, neighbours in structure and some others; about 2.6% of the full set was active somewhere.

SMILES	AHR act	PolyA inhibitor	proCasp3 act	proCasp7 act	AHR act confirm	PXR counter
Cc1ccc(C(=O)O/N=C(\N)c2ccc(Br)cc2)cc1C	33	-5	-1	10	nt	nt
O=C(Nc1ccc2c(c1)OCCO2)C1CCCN1C(=O)Nc1ccc(F)cc1 (stereo not given)	0	7	-3	0	nt	nt
N/C(=N\OC(=O)c1ccccc1[N+](=O)[O-])c1cccnc1	138*	5	-2	-4	76*	29*
O=C(NCc1ccccn1)c1cccc(NS(=O)(=O)c2ccc(Br)cc2)c1	1	nt	6	4	nt	nt
CCOc1ccc(OCCC(=O)N(CC)CC(=O)NCc2ccc(Cl)cc2)cc1	1	-10	0	5	nt	nt
Cc1cccc(NC(=S)Nc2cccc(C(F)(F)F)c2)n1	104*	-18	-6	-3	125*	23*
Cc1cccc(OCCC(=O)OCC(=O)Nc2c(C)nn(-c3ccccc3)c2C)c1	-2	-10	-4	3	nt	nt
CCOC(=O)C1CCCN(C(=O)c2csc(-c3ccc4c(c3)CCO4)n2)C1 (stereo not given)	9	-18	13	2	nt	nt
CCCn1c(N)c(C(=O)CN(C)CC(=O)Nc2ccc(F)cc2)c(=O)[nH]c1=O	5	nt	-5	5	nt	nt
Cn1ccnc1SCc1nc2c(cnn2-c2ccccc2)c(=O)[nH]1	82*	-4	-1	-7	85*	16*
[O-][n+]1c2ccccc2c2n1CCN=C2c1ccc(Cl)cc1	102*	-13	-4	-7	115*	12*
COc1ccc(-c2cnc3ccccc3n2)cc1NC(=O)CNC(=O)c1ccccc1	117*	1	2	7	35	42*
N#C/C(=C/c1ccc(N2CCCCC2)o1)C(=O)Nc1ccc(Cl)cc1	8	-15	7	-1	nt	nt
Cc1ncc(CSc2ccc(Cl)cc2)c(CO)c1O	-5	0	-9	-2	nt	nt
N=C1/C(=C\c2ccc(-c3ccc(C(=O)O)cc3)o2)C(=O)N=C2SC=C(c3ccccc3)N12	nt	-5	nt	nt	nt	nt
CCOC(=O)C1=CC[C@@H](c2cc3cc(OC)ccc3n2C)N(S(=O)(=O)c2ccc(C)cc2)[C@H]1C(=O)OCC	4	nt	-2	8	nt	nt
COc1cccc(C(=O)Nc2cccc3ccccc23)c1OC	117*	-16	8	-3	108*	44*
COc1ccc(C(=O)NN)cc1COc1ccc(Br)cc1	102*	-15	4	3	90*	17*
O=S(=O)(Nc1cccc(-n2cnnn2)c1)c1cc(Br)ccc1Br	4	7	8	17	nt	nt
COc1ccccc1Oc1ccc(NC(=O)Cc2ccccc2)cc1	1	-6	-2	13	nt	nt
Cc1cc(C)cc(N2CC(C(=O)NC3CCCCC3)CC2=O)c1 (stereo not given)	7	15	-1	-1	nt	nt
COc1ccc(N(CC(=O)Nc2ccc3c(c2)OCO3)S(=O)(=O)c2ccc(C)cc2)cc1OC	28	2	2	5	nt	nt
Cc1nc(NCCOc2ccccc2)sc1C(=O)Nc1ccccc1	88*	-19	4	5	145*	47*
c1ccc(-c2csc(Nc3ccccn3)n2)cc1	139*	0	5	7	131*	16*
CCc1cc(C(=O)N/N=C/c2c(C)[nH]c3ccccc23)cs1	99*	9	4	4	83*	28*
SMILES	AHR act	PolyA inhibitor	proCasp3 act	proCasp7 act	AHR act confirm	PXR counter
CC(C)c1ccc(NC(=O)c2ccc(Br)o2)cc1	99*	-20	-5	0	107*	35*
COc1ccc(C)cc1NC(=O)C(OC(=O)CNC(=O)c1ccc(Br)cc1)c1ccccc1 (stereo not given)	81*	-2	-2	11	85*	51*
CN(C)c1cc(-c2ccc(Br)cc2)oc(=O)c1Cl	85*	-5	-7	3	70*	22*
O=C(Nc1ccccc1)c1ccc(NCCN2C(=O)CCC2=O)c([N+](=O)[O-])c1	81*	10	4	0	110*	23*
CC1CCC(CN2C(Nc3ccccc3)=NC[C@@H]2C)CC1 (stereo not given in full)	-1	-5	-1	-8	nt	nt
COc1ccc(/C=N/NC(=O)c2cccc(NC(=O)c3ccccc3)c2)c(C(=O)O)c1OC	113*	-4	3	1	95*	13*
O=C(Nc1ccc(C(F)(F)F)cc1)c1ccc2nc[nH]c2c1	106*	8	-3	5	98*	10*
COc1ccc(NC(=O)c2sc(SC)nc2N)cc1	19	2	-2	-2	nt	nt
NCCCn1c(C(=O)c2ccc(Cl)cc2)c2ccc(C(F)(F)F)cc2[n+]1[O-]	100*	-20	11	-11	104*	29*
COc1ccc(/C=C2\CCCC3C2=NN(C(=O)CSc2ncn[nH]2)C3c2ccc(OC)cc2)cc1 (stereo not given)	1	-18	6	10	nt	nt
O=C(CSc1nnnn1C1CCCCC1)Nc1ccc2c(c1)OCO2	20	1	7	-1	nt	nt
COc1ccc(Cl)cc1NC(=O)c1cccnc1	88*	6	8	4	107*	11*
O=C(Nc1cccc(C(=O)Nc2ccc(Cl)cn2)c1)c1ccccc1	82*	-15	6	-3	12	19*
CN1CCN(c2ccc(NC(=O)c3sc4ccccc4c3Cl)cc2)CC1	80*	-6	5	5	49*	nt
Cc1nc(C)c(C(=O)N/N=C/c2c[nH]c3ccccc23)s1	84*	8	2	-2	47*	nt
O=C(COC(=O)Cc1ccc(F)cc1)NC(=O)c1ccccc1	-1	-9	-3	7	nt	nt
CCNC(=S)Nc1ccc(Cl)c([N+](=O)[O-])c1	99*	10	-1	2	50*	18*
Clc1ccc(COc2ccccc2-c2ccnc3ncnn23)cc1	87*	-8	0	-1	52*	65*
O=C(NNC(=O)c1sccc1-n1cccc1)Nc1ccccc1	92*	14	8	9	126*	61*
O=C(Nc1cccc2ccccc12)c1cc2c(cc1Br)OCO2	82*	-21	3	0	95*	120*
O=c1c(/C=N/O)coc2ccc3ccccc3c12	84*	-15	-16	-6	18	6

Screening data deposited in PubChem BioAssay by several laboratories.
